In ChEMBL document CHEMBL1143670, “An adamantyl-substituted retinoid-derived molecule that inhibits cancer cell growth and angiogenesis by inducing apoptosis and binds to small heterodimer partner nuclear receptor: effects of modifying its carboxylate group on apoptosis, proliferation, and protein-tyrosine phosphatase activity” (J Med Chem, 2007):
Activity calls are given as the source filed them. The rule behind the calls is not given here.

What was measured:
MDA-MB-231 [1] = assay: Induction of apoptosis in MDA-MB-231 cells at 1 uM after 96 hrs; assay type: functional, Homo sapiens
In short: (§1)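 Apoptotic cells scored by acridine orange staining. KG-1, HL-60R or MDA-MB-231 cells seeded in medium with 5% FBS, incubated overnight, then exposed to compound in Me2SO (0.1% final) for the stated time.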

[2] = Antiproliferative activity against HMVE cells; assay type: functional, cell-based; details: Homo sapiens
[3] = Inhibition of HMVE cell proliferation at 0.5 uM relative to control; assay type: functional; details: Homo sapiens
KG-1 [4] = assay: Induction of apoptosis in retinoid-resistant KG1 cells at 1 uM after 48 hrs; assay type: functional, Homo sapiens; in short: as §1
KG-1 [5] = assay: Growth inhibition of retinoid-resistant KG1 cells at 5 uM after 48 hrs; assay type: functional; details: Homo sapiens, KG-1, 48 h
In short: (§2)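 KG-1 cells grown in RPMI-1640 with 5% heat-inactivated FBS and gentamycin, seeded in 3 mL medium plus 5% FBS, incubated overnight. Compound then added in Me2SO (0.1% final), cells incubated for the stated time, harvested and counted by hemocytometer.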

MDA-MB-231 [6] = assay: Growth inhibition of retinoid-resistant MDA-MB-231 cells after 72 hrs; assay type: functional, cell-based; details: Homo sapiens, MDA-MB-231, 72 h
In short: (§3)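 Cells seeded at 2 × 10^3 per well for H292 and DU-145 (RPMI-1640, 10% FBS) or 4 × 10^3 for MDA-MB-231 (DMEM, 10% FBS), 37 °C, 6% CO2. After 24 h attachment, treated 72 h with compound in Me2SO (0.1% final); media and compound renewed at 48 h. Viable cells by MTS reduction; triplicates per concentration.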

MDA-MB-231 [7] = assay: Growth inhibition of retinoid-resistant MDA-MB-231 cells at 1 uM relative to control; assay type: functional; details: Homo sapiens; in short: as §3
[8] = Growth inhibition of retinoid-resistant H292 cells after 72 hrs; assay type: functional, cell-based; details: Homo sapiens, NCI-H292, 72 h; in short: as §3
[9] = Growth inhibition of retinoid-resistant H292 cells at 1 uM relative to control; assay type: functional; details: Homo sapiens, NCI-H292; in short: as §3
DU-145 [10] = assay: Growth inhibition of retinoid-resistant DU145 cells after 72 hrs; assay type: functional, cell-based; details: Homo sapiens, DU-145, 72 h; in short: as §3
DU-145 [11] = assay: Growth inhibition of retinoid-resistant DU145 cells at 1 uM relative to control; assay type: functional; details: Homo sapiens; in short: as §3
KG-1 [12] = assay: Inhibition of cell proliferation in retinoid-resistant KG1 cells after 48 hrs; assay type: functional, cell-based; details: Homo sapiens, KG-1, 48 h; in short: as §2
KG-1 [13] = assay: Inhibition of cell proliferation in retinoid-resistant KG1 cells at 1 uM after 48 hrs relative to control; assay type: functional; details: Homo sapiens, KG-1, 48 h; in short: as §2
[14] = Growth inhibition of primary HMVE cells after 72 hrs; assay type: functional, cell-based; details: Homo sapiens
In short: (§4)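 Primary HMVE cells, 1 × 10^4 per well in EGM-MV medium, incubated 1 h at 37 °C. Compound in Me2SO added, or Me2SO alone (0.5% final). After 72 h at 37 °C, cells detached with trypsin/EDTA and counted by hemocytometer; three replicates.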

HMVE [15] = assay: Induction of apoptosis in HMVE cells assessed as increase in oligonucleosome levels after 20 hrs by ELISA; assay type: functional, cell-based; details: Homo sapiens
In short: (§5)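 HMVE cells (6 × 10^4 per well) seeded in EGM-MV, incubated 6 h at 37 °C. Then treated 20 h with compound (10–500 nM), 1.0 µM doxorubicin or Me2SO (0.5% final). Cytoplasmic histone-associated DNA fragments in lysate supernatant measured by Cell Death Detection ELISA; triplicates.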

[16] = Induction of apoptosis in HMVE cells at 0.5 uM after 20 hrs relative to adriamycin; assay type: functional, Homo sapiens; in short: as §5
HMVE [17] = assay: Inhibition of HMVE cell migration through Matrigel after 5 hrs; assay type: functional, cell-based; details: Homo sapiens
In short: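 Transwell inserts (8 µm pores) with undersides coated with Matrigel (30 µg/mL), blocked with 1% BSA. HMVE cells from 80% confluent cultures, released enzyme-free, were placed in inserts with compound (0.05–500 nM) or Me2SO (0.01% final). After 5 h at 37 °C, cells on underside fixed, stained with Diff-Quick and counted in three high-power fields per well; mean ± SD of three replicates.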

HMVE [18] = assay: Inhibition of HMVE cell tubule formation in Matrigel after 18 hrs; assay type: functional, cell-based; details: Homo sapiens
In short: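 Trypsinized HMVE cells (5 × 10^4 per well in EGM-MV) plated on gelled Matrigel, held 1 h at 37 °C, then exposed 18 h at 37 °C to 0.25 or 1.0 µM compound or Me2SO (0.05% final). Total tube length measured from phase-contrast images, four random fields per well, three replicates.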

[19] = target: T1, Nuclear receptor subfamily 0 group B member 2 (Homo sapiens) (UniProt Q15466); assay: Displacement of [5,5'-3H2]AHPN from recombinant human GST-SHP partner nuclear orphan receptor at 50 uM
T1 sequence (whole entry): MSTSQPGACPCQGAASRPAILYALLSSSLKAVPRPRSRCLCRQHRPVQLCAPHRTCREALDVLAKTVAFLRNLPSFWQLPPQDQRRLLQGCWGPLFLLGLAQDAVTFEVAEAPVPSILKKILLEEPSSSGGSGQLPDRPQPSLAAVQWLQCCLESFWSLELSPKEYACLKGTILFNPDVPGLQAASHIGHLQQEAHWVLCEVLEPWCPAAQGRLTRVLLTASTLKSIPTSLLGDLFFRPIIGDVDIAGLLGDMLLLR
In short: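 GST–human SHP fusion (150–500 ng) on glutathione-Sepharose beads preincubated on ice 45 min with unlabeled compound (50 µM final) in 0.4 mL binding buffer. [5,5′-3H2]AHPN (5 nM final) then added for 2 h at 4 °C. Beads washed, counted by scintillation directly or after elution with 50 mM NaHCO3/1% SDS.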

KG-1 [20] = assay: Induction of apoptosis in retinoid-resistant KG1 cells at 5 uM after 48 hrs; assay type: functional, Homo sapiens; in short: as §1
MDA-MB-231 [21] = assay: Induction of apoptosis in retinoid-resistant MDA-MB-231 cells at 2 uM after 96 hrs; assay type: functional, Homo sapiens
[22] = target: T2, Tyrosine-protein phosphatase non-receptor type 11 (Homo sapiens, UniProt Q06124); assay: Inhibition of SHP2 PTP by fluorescence spectroscopy
T2 sequence (Q06124 whole entry): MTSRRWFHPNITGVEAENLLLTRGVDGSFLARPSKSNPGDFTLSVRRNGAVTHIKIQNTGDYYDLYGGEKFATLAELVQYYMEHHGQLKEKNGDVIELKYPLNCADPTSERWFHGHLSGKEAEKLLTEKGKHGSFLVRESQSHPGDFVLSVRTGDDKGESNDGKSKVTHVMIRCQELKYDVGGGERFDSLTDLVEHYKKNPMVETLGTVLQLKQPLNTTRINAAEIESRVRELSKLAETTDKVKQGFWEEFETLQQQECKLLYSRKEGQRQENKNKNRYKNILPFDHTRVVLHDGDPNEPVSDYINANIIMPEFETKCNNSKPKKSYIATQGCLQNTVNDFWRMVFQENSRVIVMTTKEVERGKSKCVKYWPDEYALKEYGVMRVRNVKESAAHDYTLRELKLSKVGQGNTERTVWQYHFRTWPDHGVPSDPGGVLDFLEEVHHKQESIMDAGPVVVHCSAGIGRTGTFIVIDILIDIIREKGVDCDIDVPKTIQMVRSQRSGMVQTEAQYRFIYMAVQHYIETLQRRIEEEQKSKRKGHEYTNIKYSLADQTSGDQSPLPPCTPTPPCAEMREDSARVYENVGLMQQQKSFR

[23] = Growth inhibition of primary HMVE cells at 1 uM after 72 hrs; assay type: functional; details: Homo sapiens; in short: as §4
[24] = target: Receptor-type tyrosine-protein phosphatase C, CD45 (Homo sapiens) (UniProt P08575); assay: Inhibition of CD45 PTP at 10 uM relative to control by fluorescence spectrometry
Chain of Receptor-type tyrosine-protein phosphatase C, CD45 (Homo sapiens) (P08575 whole entry, looked up): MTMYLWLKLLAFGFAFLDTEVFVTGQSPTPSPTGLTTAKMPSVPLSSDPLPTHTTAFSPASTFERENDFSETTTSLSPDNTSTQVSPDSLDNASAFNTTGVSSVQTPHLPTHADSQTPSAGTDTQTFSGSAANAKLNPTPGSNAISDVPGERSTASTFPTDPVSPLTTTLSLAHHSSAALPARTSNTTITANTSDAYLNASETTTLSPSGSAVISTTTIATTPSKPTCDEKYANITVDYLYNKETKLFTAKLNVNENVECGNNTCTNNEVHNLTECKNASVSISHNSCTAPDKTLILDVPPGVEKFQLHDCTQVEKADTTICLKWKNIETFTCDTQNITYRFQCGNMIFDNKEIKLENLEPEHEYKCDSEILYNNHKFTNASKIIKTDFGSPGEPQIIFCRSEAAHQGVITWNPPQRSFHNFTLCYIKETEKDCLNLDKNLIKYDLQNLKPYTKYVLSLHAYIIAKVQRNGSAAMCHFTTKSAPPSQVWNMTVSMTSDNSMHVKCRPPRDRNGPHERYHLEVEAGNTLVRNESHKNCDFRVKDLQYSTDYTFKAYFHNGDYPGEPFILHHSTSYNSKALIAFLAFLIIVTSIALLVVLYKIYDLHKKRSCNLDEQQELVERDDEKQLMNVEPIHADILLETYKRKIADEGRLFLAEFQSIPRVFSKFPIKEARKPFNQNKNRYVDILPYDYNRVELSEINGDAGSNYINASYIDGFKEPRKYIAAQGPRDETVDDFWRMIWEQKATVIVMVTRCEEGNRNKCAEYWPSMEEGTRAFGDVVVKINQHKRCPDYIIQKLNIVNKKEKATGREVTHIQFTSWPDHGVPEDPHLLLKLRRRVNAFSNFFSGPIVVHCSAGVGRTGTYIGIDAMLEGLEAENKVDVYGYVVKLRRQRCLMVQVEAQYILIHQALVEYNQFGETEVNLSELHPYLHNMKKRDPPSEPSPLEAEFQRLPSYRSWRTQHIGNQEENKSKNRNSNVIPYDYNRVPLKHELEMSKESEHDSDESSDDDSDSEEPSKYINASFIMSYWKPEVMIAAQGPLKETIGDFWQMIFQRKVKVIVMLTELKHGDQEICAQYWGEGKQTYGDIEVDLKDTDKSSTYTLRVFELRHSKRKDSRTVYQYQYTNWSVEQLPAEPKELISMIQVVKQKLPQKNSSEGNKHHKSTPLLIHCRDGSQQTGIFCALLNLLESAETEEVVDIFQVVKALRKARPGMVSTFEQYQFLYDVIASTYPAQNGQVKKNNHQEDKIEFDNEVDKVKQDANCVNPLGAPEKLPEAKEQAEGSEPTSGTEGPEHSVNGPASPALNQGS

Row | IC50 (MDA-MB-231 [6]) [µM] | IC50 (DU-145 [10]) [µM] | Activity [19] [%] | SMILES | Activity (KG-1 [4]) [%] | inhibition at 5 µM (KG-1 [5]) [%] | inhibition at 1 µM (MDA-MB-231 [7]) [%] | IC50 [8] [µM] | inhibition at 1 µM [9] [%] | inhibition at 1 µM (DU-145 [11]) [%] | IC50 (KG-1 [12]) [µM] | inhibition at 1 µM (KG-1 [13]) [%] | Activity (KG-1 [20]) [%] | other results
1 | 1.8 | 0.5 | 87 | O=C(O)/C=C/c1ccc(-c2ccc(O)c(C34CC5CC(CC(C5)C3)C4)c2)c(Cl)c1 | 30 | 67 | 32 | 0.4 | 79 | 76 | 0.3 | 44 | 55 | Activity (MDA-MB-231 [1]): 43%; IC50 [2]: 0.3 µM; inhibition at 0.5 µM [3]: 60%; IC50 [14]: 0.3 µM; Activity (HMVE [15]): Dose-dependent effect; Activity [16]: 64%; Activity (HMVE [17]): inactive; Activity (HMVE [18]): inactive
2 |  |  |  | O=C(O)c1cccc2c(-c3ccc(O)c(C45CC6CC(CC(C6)C4)C5)c3)cccc12 |  |  |  |  |  |  |  |  |  | Activity (MDA-MB-231 [21]): 4%
3 | 18 | 3.7 | 37 | O=C1NC(=O)/C(=C/c2ccc(-c3ccc(O)c(C45CC6CC(CC(C6)C4)C5)c3)c(Cl)c2)S1 | 8 | 41 | 0 | 3.6 | 17 | 17 | 14 | 28 | 10 | IC50 [22]: 2.2 µM; inhibition at 1 µM [23]: 30%; inhibition [24]: 53%
